Source: ChEMBL document CHEMBL5346963, “Innovative Strategy toward Mutant CFTR Rescue in Cystic Fibrosis: Design and Synthesis of Thiadiazole Inhibitors of the E3 Ligase RNF5” (J Med Chem, 2023)
One block for each compound: values may come before it. Active and inactive are the calls of the source. Unless noted, the calls are words filed in the database; no cut-off is given here.

Columns and labels:
[1] = Aggregation property of the compound in PBS buffer at pH 7.5 by 1D 1H-NMR analysis; type: physicochemical
Procedure, shortened: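 Solubility by 1H 1D NMR and aggregation by WaterLOGSY at 298 K in PBS pH 7.5 with 1 μM ZnCl2, 1 mM DTT, 10% D2O, 1% DMSO-d6. Theoretical concentrations 20, 50 and 100 μM, with 200 μM 4-trifluoromethyl benzoic acid as internal reference. WaterLOGSY: mixing time 1.7 s, relaxation delay 2 s, 256 scans.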

CFBE41o- [2] = test: Antiproliferative activity against human CFBE41o- cells harbouring CFTR F508del mutant/HS-YFP at 5 uM incubated for 48 hrs; type: toxicity, cell-based
Procedure, shortened: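 Cells plated at 5000/well and treated after 6 h with compound (5 μM) or DMSO. Cell-covered area was followed by the YFP signal over 48 h on a high-content imager. Means ± SEM, n = 6. Three independent experiments; ANOVA with Dunnett test.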

CFBE41o- [3] = test: Induction of autophagy in human CFBE41o- cells harbouring CFTR F508del mutant assessed as increase in number of autophagic vacuoles at 5 uM incubated for 24 hrs by confocal microscopy based analysis; type: functional, cell-based
Procedure, shortened: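 CFBE41o– F508del/HS-YFP cells (50,000/well) were treated 24 h with compound (5 μM), VX-809 (1 μM) or DMSO. SAR405 (2 μM) and torin1 (20 nM) were added near the end of incubation. Cells were then loaded with 50 μM MDC in PBS for 10 min at 37 °C, washed, and imaged. MDC spot number was normalized to control. n = 3; ANOVA with Dunnett test.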

[4] = biological target: T1, Cystic fibrosis transmembrane conductance regulator (Homo sapiens, UniProt P13569, F508DEL); test: Corrector activity at CFTR F508del mutant in human CFBE41o- cells incubated for 25 mins by microplate reader based analysis; type: cell-based
T1 sequence (P13569 as listed by the source): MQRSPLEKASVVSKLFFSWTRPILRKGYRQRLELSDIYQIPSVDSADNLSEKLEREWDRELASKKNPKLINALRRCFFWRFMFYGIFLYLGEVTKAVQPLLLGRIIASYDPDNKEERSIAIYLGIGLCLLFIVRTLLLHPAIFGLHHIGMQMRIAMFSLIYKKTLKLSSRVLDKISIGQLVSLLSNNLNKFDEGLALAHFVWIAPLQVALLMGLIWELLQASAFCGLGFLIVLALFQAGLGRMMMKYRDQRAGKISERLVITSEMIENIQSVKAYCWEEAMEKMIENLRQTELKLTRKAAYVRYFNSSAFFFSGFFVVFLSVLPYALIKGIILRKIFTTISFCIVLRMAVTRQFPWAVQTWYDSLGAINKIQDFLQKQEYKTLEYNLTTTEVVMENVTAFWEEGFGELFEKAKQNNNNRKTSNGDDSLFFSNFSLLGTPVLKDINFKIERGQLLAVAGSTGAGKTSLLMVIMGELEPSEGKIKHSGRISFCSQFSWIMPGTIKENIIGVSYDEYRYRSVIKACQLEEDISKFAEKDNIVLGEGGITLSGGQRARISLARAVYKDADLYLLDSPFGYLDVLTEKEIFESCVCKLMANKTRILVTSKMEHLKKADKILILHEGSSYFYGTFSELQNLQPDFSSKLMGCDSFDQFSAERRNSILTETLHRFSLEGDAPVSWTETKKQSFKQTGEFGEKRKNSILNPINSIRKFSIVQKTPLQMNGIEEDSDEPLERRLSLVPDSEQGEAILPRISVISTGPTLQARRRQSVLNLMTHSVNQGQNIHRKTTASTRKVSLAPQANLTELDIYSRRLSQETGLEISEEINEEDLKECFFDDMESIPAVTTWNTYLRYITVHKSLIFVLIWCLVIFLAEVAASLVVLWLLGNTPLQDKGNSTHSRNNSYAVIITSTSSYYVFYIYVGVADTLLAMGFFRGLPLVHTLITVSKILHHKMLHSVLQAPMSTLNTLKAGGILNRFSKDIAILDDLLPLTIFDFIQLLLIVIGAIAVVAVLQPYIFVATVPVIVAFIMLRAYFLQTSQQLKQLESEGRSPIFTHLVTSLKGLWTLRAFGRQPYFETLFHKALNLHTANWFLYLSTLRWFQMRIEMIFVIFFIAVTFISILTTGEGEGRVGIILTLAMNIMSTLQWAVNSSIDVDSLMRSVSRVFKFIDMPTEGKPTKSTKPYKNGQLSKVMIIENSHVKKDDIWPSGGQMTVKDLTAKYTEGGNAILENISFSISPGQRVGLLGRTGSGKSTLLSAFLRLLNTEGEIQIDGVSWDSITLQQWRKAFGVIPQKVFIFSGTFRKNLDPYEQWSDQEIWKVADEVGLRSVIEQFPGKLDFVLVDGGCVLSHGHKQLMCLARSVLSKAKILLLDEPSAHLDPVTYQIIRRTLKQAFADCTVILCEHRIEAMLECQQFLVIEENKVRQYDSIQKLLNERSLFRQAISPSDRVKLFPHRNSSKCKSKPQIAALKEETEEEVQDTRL
Procedure, shortened: (§1)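 CFBE41o– cells stably expressing F508del-CFTR and HS-YFP were treated 24 h after seeding; DMSO and VX-809 (1 μM) served as controls. Cells were stimulated 25 min with forskolin (20 μM) plus VX-770 (1 μM). YFP was read for 2 s before and 12 s after iodide injection. Initial slope came from an exponential fit of the final 11 s. Three independent experiments.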

[5] = system: Cystic fibrosis transmembrane conductance regulator (Homo sapiens), P13569 [F508del]; test: Corrector activity at CFTR F508del mutant in human CFBE41o- cells assessed as increase in CFTR mutant activity at 5 uM in presence of VX-809 incubated for 24 hrs; type: cell-based; procedure, shortened: as §1
Chain of Cystic fibrosis transmembrane conductance regulator (Homo sapiens), P13569 [F508del] (P13569 as listed by the source): as above

[6] = system: Cystic fibrosis transmembrane conductance regulator (Homo sapiens), P13569 [F508del]; test: Corrector activity at CFTR F508del mutant in human CFBE41o- cells assessed as increase in CFTR mutant activity at 5 uM in presence of VX-445 incubated for 24 hrs; type: cell-based; procedure, shortened: as §1
[7] = system: Cystic fibrosis transmembrane conductance regulator (Homo sapiens), P13569 [F508del]; test: Corrector activity at CFTR F508del mutant in human CFBE41o- cells assessed as rescue of CFTR mutant at 10 uM incubated for 24 hrs in presence of VX-445 by Western blot analysis; type: cell-based
[8] = system: Cystic fibrosis transmembrane conductance regulator (Homo sapiens), P13569 [F508del]; test: Corrector activity at CFTR F508del mutant in human CFBE41o- cells assessed as decrease in accumulation of ubiquitylated CFTR at 10 uM incubated for 24 hrs in presence of VX-445 by Western blot analysis; type: cell-based
Procedure, shortened: (§2)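 Confluent CFBE41o– F508del cells were treated 24 h, with MG-132 (10 μM) or DMSO in the last 4 h. Lysate (600 μg protein) was immunoprecipitated with rabbit anti-CFTR (2 μg, 1 h RT) and protein A/G beads, then eluted reducing. Samples ran on 4–15% gradient SDS-PAGE and were western blotted. Bands were read by chemiluminescence, with densitometry of ubiquitylated CFTR.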

[9] = biological target: T1, Cystic fibrosis transmembrane conductance regulator; test: Corrector activity at CFTR F508del mutant in human CFBE41o- cells coexpressing HS-YFP incubated for 25 mins by microplate reader based analysis; type: cell-based; procedure, shortened: as §1
[10] = system: Cystic fibrosis transmembrane conductance regulator (Homo sapiens), P13569 [F508del]; test: Corrector activity at CFTR F508del mutant in human CFBE41o- cells assessed as increase in CFTR mutant activity at 5 uM in presence of VX-661/VX-445 incubated for 24 hrs; type: cell-based; procedure, shortened: as §1
[11] = system: Cystic fibrosis transmembrane conductance regulator (Homo sapiens), P13569 [F508del]; test: Corrector activity at CFTR F508del mutant in human CFBE41o- cells transfected with NT siRNA assessed as increase in CFTR mutant activity at 5 uM incubated for 24 hrs; type: cell-based
Procedure, shortened: (§3)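 CFBE41o– F508del/HS-YFP cells were reverse-transfected with 50 nM (final) NT or RNF5 siRNA using lipofectamine 2000. Medium was changed next day, then compounds were given for 24 h at 37 °C. Readout was the YFP iodide-influx assay after forskolin (20 μM) plus VX-770 (1 μM) stimulation.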

[12] = system: Cystic fibrosis transmembrane conductance regulator (Homo sapiens), P13569 [F508del]; test: Corrector activity at CFTR F508del mutant in human CFBE41o- cells transfected with NT siRNA assessed as increase in CFTR mutant activity at 5 uM incubated for 24 hrs in presence of VX-661/VX-445; type: cell-based; procedure, shortened: as §3
[13] = system: Cystic fibrosis transmembrane conductance regulator (Homo sapiens), P13569 [F508del]; test: Corrector activity at CFTR F508del mutant in human CFBE41o- cells transfected with RNF5 siRNA assessed as increase in CFTR mutant activity at 5 uM incubated for 24 hrs; type: cell-based; procedure, shortened: as §3
[14] = system: Cystic fibrosis transmembrane conductance regulator (Homo sapiens), P13569 [F508del]; test: Corrector activity at CFTR F508del mutant in human CFBE41o- cells transfected with RNF5 siRNA assessed as increase in CFTR mutant activity at 5 uM incubated for 24 hrs in presence of VX-661/VX-445; type: cell-based; procedure, shortened: as §3
[15] = system: Cystic fibrosis transmembrane conductance regulator (Homo sapiens), P13569 [F508del]; test: Corrector activity at CFTR F508del mutant in human CFBE41o- cells assessed as rescue of CFTR mutant at 5 uM incubated for 24 hrs in presence of VX661/VX-445 by Western blot analysis; type: cell-based
[16] = system: Cystic fibrosis transmembrane conductance regulator (Homo sapiens), P13569 [F508del]; test: Corrector activity at CFTR F508del mutant in human CFBE41o- cells assessed as appearance of CFTR mutant forms at 5 uM incubated for 24 hrs in presence of MG-132 by Western blot analysis; type: cell-based; procedure, shortened: as §2
[17] = system: Cystic fibrosis transmembrane conductance regulator (Homo sapiens), P13569 [F508del]; test: Corrector activity at CFTR F508del mutant in human CFBE41o- cells assessed as decrease in accumulation of ubiquitylated CFTR at 5 uM incubated for 24 hrs in presence of VX-661/VX-445 by Western blot analysis; type: cell-based; procedure, shortened: as §2
CFBE41o- [18] = test: Induction of apoptosis in human CFBE41o- cells assessed as increase in apoptosis at 100 uM incubated for 24 hrs by Hoechst 33342 and propidium iodide staining based analysis; type: toxicity, cell-based
Procedure, shortened: (§4)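 Cells were plated at 10,000/well and treated after 6 h with compound (5, 20, 100 μM), VX-809 (1 μM), MG132 (50 μM) or DMSO for 24 h. Hoechst 33342 counted total nuclei and propidium iodide counted apoptotic nuclei, by high-content imaging. Means ± SEM; ANOVA with Dunnett test.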

CFBE41o- [19] = test: Induction of apoptosis in human CFBE41o- cells assessed as increase in apoptosis at 1 uM incubated for 24 hrs by Hoechst 33342 and propidium iodide staining based analysis; type: toxicity, cell-based; procedure, shortened: as §4

Activity [1]: Not Active
EC50 [4]: 2600 nM
Activity [5]: Active
Activity [6]: Active
SMILES: Cc1ns/c(=N\C(=N\c2ccccc2)c2ccccc2)n1Cc1ccccc1
Activity (CFBE41o- [2]): Non-Toxic
Activity (CFBE41o- [3]): Active

Activity [7]: Active
Activity [8]: Active
SMILES: CC(C)(CO)c1cc2cc(NC(=O)C3(c4ccc5c(c4)OC(F)(F)O5)CC3)c(F)cc2n1C[C@@H](O)CO

SMILES: Cc1ns/c(=N\C(=N\c2ccccc2)c2ccccc2)n1Cc1ccc(F)cc1
Activity (CFBE41o- [2]): Non-Toxic
Activity (CFBE41o- [3]): inactive

Activity [1]: Not Active
EC50 [9]: 1200 nM
Activity [5]: Active
Activity [6]: Active
Activity [10]: Active
Activity [11]: Active
Activity [12]: Active
Activity [13]: inactive
Activity [14]: inactive
Activity [15]: Active
Activity [16]: inactive
Activity [17]: Active
SMILES: COc1cccc(Cn2c(C)ns/c2=N\C(=N\c2ccccc2)c2ccccc2)c1
Activity (CFBE41o- [2]): Non-Toxic
Activity (CFBE41o- [3]): Active

SMILES: CCOc1cccc(Cn2c(C)ns/c2=N\C(=N\c2ccccc2)c2ccccc2)c1
Activity (CFBE41o- [2]): Non-Toxic

Activity [1]: Not Active
SMILES: Cc1ns/c(=N\c2ccccn2)n1Cc1ccccc1

Activity [1]: Not Active
SMILES: Cc1ns/c(=N\C(=N\c2ccncc2)c2ccccc2)n1Cc1ccccc1

SMILES: COc1ccccc1Cn1c(C)ns/c1=N\C(=N\c1ccccc1)c1ccccc1
Activity (CFBE41o- [2]): Non-Toxic
Activity (CFBE41o- [18]): Toxic

SMILES: Cc1ccc(Cn2c(C)ns/c2=N\C(=N\c2ccccc2)c2ccccc2)cc1
Activity (CFBE41o- [2]): Non-Toxic

SMILES: Cc1ns/c(=N\C(=N\c2ccccc2)c2ccccc2)n1Cc1cccc(N(C)C)c1
Activity (CFBE41o- [2]): Non-Toxic

SMILES: Cc1ns/c(=N\C(=N\c2ccccc2)c2ccccc2)n1Cc1ccccc1Cl
Activity (CFBE41o- [2]): Non-Toxic
Activity (CFBE41o- [18]): Toxic

SMILES: Cc1ns/c(=N\C(=N\c2ccccc2)c2ccccc2)n1Cc1ccc(Cl)cc1
Activity (CFBE41o- [2]): Non-Toxic

SMILES: Cc1ccc(NC(=O)C2(c3ccc4c(c3)OC(F)(F)O4)CC2)nc1-c1cccc(C(=O)O)c1 [LUMACAFTOR]
Activity (CFBE41o- [2]): Non-Toxic
Activity (CFBE41o- [19]): Toxic

Activity [1]: Not Active
SMILES: Cc1ns/c(=N\C(=N\c2ccccc2)c2ccccc2)n1-c1ccccc1
Activity (CFBE41o- [2]): Non-Toxic
Activity (CFBE41o- [18]): Toxic
Activity (CFBE41o- [3]): inactive
